Test results from ChEMBL document CHEMBL5532760, “Synergy between the clavanins as a weapon against multidrug-resistant Enterobacter cloacae” (2024).
In brackets after ≈: the same amount, converted by molar mass. Several values for one entry are separate records, joined by “and”; a condition that tells them apart may be missing. Equal values may be shown once. Where a SMILES comes first, the peptide text is derived from it. [ ]: non-standard residue; d: D form. Dopa = N[C@@H](Cc1ccc(O)c(O)c1)C(=O)O

What was measured:
[1] = tested on: Enterobacter cloacae; experiment: Antibacterial activity against Enterobacter cloacae 0136 at pH 7.4 incubated for 18 to 20 hrs by broth microdilution method; assay type: functional; conditions: time 18-20 hrs
Summary of the method: (§1)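 E. cloacae AR#0136 grown at 37 °C with shaking at 234 rpm to mid-log (OD600 0.4–0.6) in MHB. For pH 5.5 the medium was adjusted with 0.1 M HCl before autoclaving; the pH 7.4 medium was not adjusted. Peptides were twofold serially diluted; final inoculum 5×10^5 CFU/mL; 37 °C for 18–20 h. MIC taken as the lowest concentration with no visible growth.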

[2] = tested on: Enterobacter cloacae; experiment: Antibacterial activity against Enterobacter cloacae 0136 at pH 5.5 incubated for 18 to 20 hrs by broth microdilution method; assay type: functional; conditions: time 18-20 hrs; summary of the method: as §1

Row | MIC [1] | MIC [2] | Molecule
1 | > 128 µM and 371 µg/mL | 8 µM and 23 µg/mL | CC[C@H](C)[C@H](NC(=O)[C@H](CCCNC(=N)N)NC(=O)CNC(=O)[C@H](CC(C)C)NC(=O)[C@H](CC(C)C)NC(=O)[C@H](CCCCN)NC(=O)[C@H](Cc1ccccc1)NC(=O)[C@H](C)N)C(=O)N[C@H](C(=O)N[C@@H](Cc1cnc[nH]1)C(=O)N[C@@H](Cc1cnc[nH]1)C(=O)N[C@H](C(=O)NCC(=O)N[C@@H](CC(N)=O)C(=O)N[C@@H](Cc1ccccc1)C(=O)N[C@H](C(=O)N[C@@H](Cc1ccc(O)c(O)c1)C(=O)NCC(=O)N[C@@H](Cc1ccccc1)C(=O)N[C@@H](CO)C(=O)N[C@@H](Cc1cnc[nH]1)C(=O)N[C@H](C(=O)N[C@@H](Cc1ccccc1)C(=O)O)C(C)C)C(C)C)C(C)C)[C@@H](C)CC (H-AFKLLGRIIHHVGNFV[Dopa]GFSHVF-OH)
2 | 348 µg/mL | 11 µg/mL | H-FLRFIGSVIHGIGHLVHHIGVAL-NH2
3 | > 128 µM and 341 µg/mL | > 128 µM and 341 µg/mL | H-VFQFLGKIIHHVGNFVHGFSHVF-NH2

Continued, molecule first:

Row | Molecule | MIC [1] | MIC [2]
4 | CC[C@H](C)[C@H](NC(=O)[C@H](CCCCN)NC(=O)CNC(=O)[C@H](CC(C)C)NC(=O)[C@H](CC(C)C)NC(=O)[C@H](Cc1cnc[nH]1)NC(=O)[C@H](Cc1ccccc1)NC(=O)[C@@H](N)C(C)C)C(=O)N[C@H](C(=O)N[C@@H](Cc1cnc[nH]1)C(=O)N[C@@H](Cc1cnc[nH]1)C(=O)N[C@H](C(=O)NCC(=O)N[C@@H](CC(N)=O)C(=O)N[C@@H](Cc1ccccc1)C(=O)N[C@H](C(=O)N[C@@H](Cc1ccc(O)c(O)c1)C(=O)NCC(=O)N[C@@H](Cc1ccccc1)C(=O)N[C@@H](CO)C(=O)N[C@@H](Cc1cnc[nH]1)C(=O)N[C@H](C(=O)N[C@@H](Cc1ccccc1)C(=O)O)C(C)C)C(C)C)C(C)C)[C@@H](C)CC | > 128 µM and 372 µg/mL | 46 µg/mL (≈ 17.1 µM)
5 | H-GIGKFLHSAKKFGKAFVGEIMNS-NH2 | 4 µM and 4.9 µg/mL | 4 µM and 4.9 µg/mL
6 | H-LFKLLGKIIHHVGNFVHGFSHVF-NH2 | > 128 µM and 368 µg/mL | 8 µM and 23 µg/mL
7 | H-VFQFLGRIIHHVGNFVHGFSHVF-NH2 | > 128 µM and 344 µg/mL | 128 µM and 344 µg/mL
